In ChEMBL document CHEMBL2086353, “Design, synthesis and structure-activity relationship of novel inhibitors against H5N1 hemagglutinin-mediated membrane fusion” (Eur J Med Chem, 2012):
Calls of active or inactive are those of the source. No cut-off for these calls is given here.

Test system: not listed separately
Assay: Inhibition of Influenza A virus (A/Anhui/1/2005(H5N1)) hemagglutininin-mediated membrane fusion assessed as inhibition of H5N1 pesudovirus infection of MDCK cells using A/Anhui/1/2005(H5N1) hemagglutinin plasmid and NA plasmid from N1 subtype strain A/Thailand/Kan353/ 2004 infected in 293T cells by luciferase reporter gene assay
Type: cell-based
Summary of the method: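 MDCK target cells grown in DMEM with glutamine and 10% FCS. Compound at indicated concentrations preincubated with H5N1 HA/NA-pseudotyped luciferase-reporter particles (1 ng p24/well) for 30 min at 37 °C. Mixture then added to cells for 48 h. Cells PBS-washed and lysed, and luciferase activity read on a luminometer.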

Question: For `O=C(NCCc1cccs1)c1cccc(C(F)(F)F)c1`, which IC50 is on record?
Answer: 4.33 µM

Question: Which IC50 does the source give for `CC(NC(=O)c1cc(F)cc(C(F)(F)F)c1)c1ccc2ccccc2c1` (stereo unspecified) here?
Answer: 49 µM

Question: For `O=C(NCCc1cccs1)c1cncc(Cl)c1`, which IC50 is on record?
Answer: 9.2 µM

Question: Which IC50 does the source give for `CN1CCN(CCCNC(=O)c2cc(C(F)(F)F)cc(C(F)(F)F)c2)CC1` here?
Answer: 66.6 µM

Question: For `O=C(NC1CCCCC1)c1cccc(C(F)(F)F)c1`, which IC50 is on record?
Answer: 7.8 µM

Question: For `CC(NC(=O)c1cc(C(F)(F)F)cc(C(F)(F)F)c1)c1ccc2ccccc2c1` (stereo unspecified), which IC50 is on record?
Answer: 40.8 µM

Question: Which IC50 does the source give for `O=C(NCCc1ccccc1)c1cc(F)cc(C(F)(F)F)c1` here?
Answer: 0.33 µM

Question: For `O=C(OCCN1CCCCC1)c1cc(F)cc(C(F)(F)F)c1`, which IC50 is on record?
Answer: 61.2 µM

Question: With `O=C(NCCc1cccs1)c1cncc(Br)c1` as the compound, how does the IC50 read?
Answer: 7.61 µM

Question: With `O=C(NCCN1CCOCC1)c1cc(C(F)(F)F)cc(C(F)(F)F)c1` as the compound, how does the IC50 read?
Answer: 9.89 µM

Question: Which IC50 does the source give for `O=C(NCCN1CCCCC1)c1cncc(Br)c1` here?
Answer: 5.13 µM

Question: For `O=C(NCc1cccnc1)c1cc(C(F)(F)F)cc(C(F)(F)F)c1`, which IC50 is on record?
Answer: 2.46 µM

Question: Which IC50 does the source give for `O=C(NCCc1ccccc1)c1cc(C(F)(F)F)cc(C(F)(F)F)c1` here?
Answer: 2.47 µM

Question: Which IC50 does the source give for `O=S(=O)(NCCN1CCCCC1)c1cccc(C(F)(F)F)c1` here?
Answer: 54.9 µM

Question: Which IC50 does the source give for `O=C(NCc1ccncc1)c1cc(F)cc(C(F)(F)F)c1` here?
Answer: 0.56 µM

Question: For `O=C(NCCN1CCCCC1)c1cncc(Cl)c1`, which IC50 is on record?
Answer: 6.25 µM

Question: With `O=C(NCCc1cccs1)c1cc(C(F)(F)F)cc(C(F)(F)F)c1` as the compound, how does the IC50 read?
Answer: 2.44 µM

Question: For `O=C(NCCc1cccs1)c1cc(F)cc(C(F)(F)F)c1`, which IC50 is on record?
Answer: 0.22 µM

Question: Which IC50 does the source give for `O=C(NCCN1CCCC1)c1cc(C(F)(F)F)cc(C(F)(F)F)c1` here?
Answer: 1.71 µM

Question: For `CN1CCN(CCCNC(=O)c2cc(F)cc(C(F)(F)F)c2)CC1`, which IC50 is on record?
Answer: 84.3 µM

Question: Which IC50 does the source give for `O=C(NCCN1CCCC1)c1cc(F)cc(C(F)(F)F)c1` here?
Answer: 0.38 µM

Question: With `O=C(NCCN1CCCCC1)c1cc(C(F)(F)F)cc(C(F)(F)F)c1` as the compound, how does the IC50 read?
Answer: 2.51 µM

Question: Which IC50 does the source give for `O=C(NCCN1CCCC1)c1cc(O)c(O)cc1O` here?
Answer: 41.5 µM

Question: With `O=C(NCCN1CCOCC1)c1cc(F)cc(C(F)(F)F)c1` as the compound, how does the IC50 read?
Answer: 1.22 µM

Question: Which IC50 does the source give for `O=C(NCCOC(=O)c1cc(F)cc(C(F)(F)F)c1)c1cc(F)cc(C(F)(F)F)c1` here?
Answer: 60 µM

Question: Which IC50 does the source give for `O=C(NCCN1CCCCC1)c1cc(F)cc(C(F)(F)F)c1` here?
Answer: 0.37 µM

Question: Which IC50 does the source give for `O=C(NCCc1ccccc1)c1cccc(C(F)(F)F)c1` here?
Answer: 80 µM

Test system: Influenza A virus
Assay: Antiviral activity against Influenza A virus (A/Thailand/Kan353/2004(H5N1)) assessed as inhibition of viral infection
Type: functional, organism-based

Question: With `O=C(NCCN1CCCCC1)c1cc(F)cc(C(F)(F)F)c1` as the compound, how does the IC50 read?
Answer: 27 µM

Test system: MDCK
Assay: Inhibition of Vesicular stomatitis virus G hemagglutininin-mediated membrane fusion assessed as inhibition of […] infection of MDCK cells by luciferase reporter gene assay
Type: cell-based
Summary of the method: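 Specificity control: VSV-G-pseudotyped luciferase-reporter particles replace the H5N1 pseudovirus. Compound preincubated with particles (1 ng p24/well) for 30 min at 37 °C, then added to MDCK cells (DMEM, 10% FCS) for 48 h. Lysate luciferase read on a luminometer.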

Question: With `O=C(NCc1ccncc1)c1cc(F)cc(C(F)(F)F)c1` as the compound, how does the inhibition read?
Answer: inactive

Question: For `O=C(NCCc1cccs1)c1cc(F)cc(C(F)(F)F)c1`, which inhibition is on record?
Answer: inactive

Question: With `O=C(NCCN1CCCC1)c1cc(F)cc(C(F)(F)F)c1` as the compound, how does the inhibition read?
Answer: inactive
